Data from ChEMBL document CHEMBL4680373, “Evaluation of 5-(Trifluoromethyl)-1,2,4-oxadiazole-Based Class IIa HDAC Inhibitors for Huntington's Disease” (ACS Med Chem Lett, 2021).

Legend:
Histone deacetylase 9 = Histone deacetylase 9 (Homo sapiens, UniProt Q9UKV0); experiment: Inhibition of HDAC9 (unknown origin) using Boc Lys(TFA) as substrate by fluorogenic assay
Method in brief: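 Biochemical HDAC isoform assay with the artificial fluorogenic substrate Boc-Lys-(TFA)-AMC, which is specific to class IIa enzymes and HDAC8. IC50 taken as the geometric mean of three experiments.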

Histone deacetylase 1 = Histone deacetylase 1 (Homo sapiens, UniProt Q13547); experiment: Inhibition of HDAC1 (unknown origin) using Ac-Arg-Gly-Lys(Ac) as substrate by fluorogenic assay
Histone deacetylase 4 = Histone deacetylase 4 (Homo sapiens, UniProt P56524); experiment: Inhibition of Class 2A HDAC4 in human Jurkat E6.1 cells using Boc-Lys-(TFA)-AMC as substrate by fluorogenic assay; format: cell-based
Method in brief: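 Whole-cell assay in Jurkat E6.1 cells with artificial fluorogenic substrates: Boc-Lys-(TFA)-AMC for class IIa/HDAC8 activity, which in this line is mostly HDAC4, and Boc-Lys-(Ac)-AMC for class I/IIb activity. IC50 given as the geometric mean of three experiments.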

[1] = Inhibition of Class 2A HDAC in human HEK293 cells using Boc-Lys(TFA) as substrate by fluorogenic assay; format: cell-based
[2] = target: Class 1 histone deacetylase (Homo sapiens, UniProt Q13547+O15379+Q92769+Q9BY41); experiment: Inhibition of Class 1 HDAC in human HEK293 cells using H4K12 as substrate by fluorogenic assay; format: cell-based
[3] = target: Muscarinic acetylcholine receptor M3 (Homo sapiens, UniProt P20309); experiment: Displacement of [3H]4-DAMP from human recombinant M3 receptor at 10 uM incubated for 1 hr by radiometric scintillation counting analysis
Method in brief: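 Broad selectivity panel of binding, cellular, functional and enzymatic assays run by a contract lab. Each test was done at a single 10 μM concentration and reported as percent inhibition.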

Cytochrome P450 3A4 = Cytochrome P450 3A4 (Homo sapiens, UniProt P08684); experiment: Inhibition of CYP3A4 in human liver microsomes using testosterone as substrate incubated for 30 mins by LC-MS/MS analysis; format: ADME
[4] = Metabolic stability of the compound in C57BL/6 mouse plasma at 5 uM measured for 60 mins by LC-MS/MS analysis; format: ADME, cell-free; conditions: 1 h
[5] = Metabolic stability of the compound in mouse blood; format: ADME, tissue-based
[6] = Plasma clearance in C57BL/6J mouse at 3.3 mg/kg, iv by LC-MS/MS analysis; format: ADME, organism-based
Method in brief: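 Fed male C57Bl/6 mice dosed once intravenously at 3.3 mg/kg and by oral gavage at 11.5 mg/kg. Compound levels were quantified to derive PK parameters.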

[7] = Tmax in C57BL/6J mouse blood at 11.5 mg/kg, po administered via gavage by LC-MS/MS analysis; format: ADME, organism-based
[8] = Time during which drug concentration exceeds the IC50 for inhibition of human Class 2A HDAC in C57BL/6J mouse brain at 10 mg/kg, po administered via gavage by LC-MS/MS analysis; format: organism-based; conditions: in vivo
Method in brief: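 Single oral gavage doses of 10, 30 or 100 mg/kg were given to C57/BL6 mice. Brain and blood were sampled from 0.25 to 12 h and compound measured by LC-MS/MS. The time that total brain exposure stayed above the class IIa cellular IC50 was then estimated.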

[9] = In vivo inhibition of Class 1 HDAC in C57BL/6J mouse brain assessed as increase in H4K12 acetylation administered orally via gavage measured after 2 to 4 hrs by dot blot technique; format: organism-based; conditions: po, dose lower 10 mg/kg, time lower 2 hrs, dose upper 100 mg/kg, time upper 4 hrs
Method in brief: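 Mice received single oral gavage doses of 10, 30 or 100 mg/kg, and brains were sampled from 0.25 to 12 h. Brain compound levels were measured by LC-MS/MS. Dot blots read H4K12 acetylation normalized to histone H4, or pan-acetyl-lysine normalized to tubulin.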

[10] = Toxicity in CBAxC57BL/6J mouse assessed as effect on body weight at 10 to 100 mg/kg, po bid for 14.5 days; format: organism-based; conditions: in vivo, 348 h, dose 10-100 mg/kg, time 14.5 day
Method in brief: (§1)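 R6/2 HD mice and wild-type littermates, male and female, were dosed orally b.i.d. at 10, 30 or 100 mg/kg or with vehicle for 14.5 days. Vehicle was 10% (w/v) hydroxypropyl-β-cyclodextrin in 50 mM citrate buffer. Body weight, body temperature, passive observations and active manipulation scores were recorded. Blood and brain were collected 2 h after the final dose.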

[11] = Toxicity in CBAxC57BL/6J mouse assessed as effect on locomotor activity at 10 to 100 mg/kg, po bid for 14.5 days; format: organism-based; conditions: in vivo, 348 h, dose 10-100 mg/kg, time 14.5 day; method in brief: as §1
[12] = Toxicity in CBAxC57BL/6J mouse assessed as effect on shallow respiration at 10 to 100 mg/kg, po bid for 14.5 days; format: organism-based; conditions: in vivo, 348 h, dose 10-100 mg/kg, time 14.5 day; method in brief: as §1
[13] = Toxicity in CBAxC57BL/6J mouse assessed as effect on head tremor at 10 to 100 mg/kg, po bid for 14.5 days; format: organism-based; conditions: in vivo, 348 h, dose 10-100 mg/kg, time 14.5 day; method in brief: as §1
[14] = Toxicity in CBAxC57BL/6J mouse assessed as effect on tail tremor at 10 to 100 mg/kg, po bid for 14.5 days; format: organism-based; conditions: in vivo, 348 h, dose 10-100 mg/kg, time 14.5 day; method in brief: as §1
[15] = Toxicity in CBAxC57BL/6J mouse assessed as effect on straub tail at 10 to 100 mg/kg, po bid for 14.5 days; format: organism-based; conditions: in vivo, 348 h, dose 10-100 mg/kg, time 14.5 day; method in brief: as §1
[16] = Toxicity in CBAxC57BL/6J mouse assessed as effect on flat body posture at 10 to 100 mg/kg, po bid for 14.5 days; format: organism-based; conditions: in vivo, 348 h, dose 10-100 mg/kg, time 14.5 day; method in brief: as §1
[17] = Toxicity in CBAxC57BL/6J mouse assessed as effect on shivering at 10 to 100 mg/kg, po bid for 14.5 days; format: organism-based; conditions: in vivo, 348 h, dose 10-100 mg/kg, time 14.5 day; method in brief: as §1
[18] = Toxicity in CBAxC57BL/6J mouse assessed as effect on loss of paw pull at 10 to 100 mg/kg, po bid for 14.5 days; format: organism-based; conditions: in vivo, 348 h, dose 10-100 mg/kg, time 14.5 day; method in brief: as §1
[19] = Toxicity in CBAxC57BL/6J mouse assessed as effect on struggle by tail at 10 to 100 mg/kg, po bid for 14.5 days; format: organism-based; conditions: in vivo, 348 h, dose 10-100 mg/kg, time 14.5 day; method in brief: as §1
[20] = Toxicity in CBAxC57BL/6J mouse assessed as effect on seizure by tail at 10 to 100 mg/kg, po bid for 14.5 days; format: organism-based; conditions: in vivo, 348 h, dose 10-100 mg/kg, time 14.5 day; method in brief: as §1
[21] = In vivo inhibition of Class 1 HDAC in CBAxC57BL/6J mouse brain assessed as increase in histone H4 acetylation at 30 to 100 mg/kg, po bid for 14.5 days by western blot analysis; format: organism-based; conditions: 348 h, dose 30-100 mg/kg, time 14.5 day
Method in brief: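 R6/2 and wild-type littermate mice of both sexes were dosed orally b.i.d. for 14.5 days with 10, 30 or 100 mg/kg or vehicle (10% w/v hydroxypropyl-β-cyclodextrin in 50 mM citrate buffer). Half-brains were collected 2 h after the last dose. Dot blots measured global and H4K12 acetylation; Western blots measured H3, H4 and tubulin acetylation. Genotypes were pooled.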

[22] = target: Histone deacetylase 3/Nuclear receptor corepressor 1 (HDAC3/NCoR1) (Homo sapiens); experiment: Inhibition of HDAC3/NCOR1 (unknown origin) using Boc-Lys(Ac) as substrate by fluorogenic assay

Histone deacetylase 4, sequence (P56524 whole entry): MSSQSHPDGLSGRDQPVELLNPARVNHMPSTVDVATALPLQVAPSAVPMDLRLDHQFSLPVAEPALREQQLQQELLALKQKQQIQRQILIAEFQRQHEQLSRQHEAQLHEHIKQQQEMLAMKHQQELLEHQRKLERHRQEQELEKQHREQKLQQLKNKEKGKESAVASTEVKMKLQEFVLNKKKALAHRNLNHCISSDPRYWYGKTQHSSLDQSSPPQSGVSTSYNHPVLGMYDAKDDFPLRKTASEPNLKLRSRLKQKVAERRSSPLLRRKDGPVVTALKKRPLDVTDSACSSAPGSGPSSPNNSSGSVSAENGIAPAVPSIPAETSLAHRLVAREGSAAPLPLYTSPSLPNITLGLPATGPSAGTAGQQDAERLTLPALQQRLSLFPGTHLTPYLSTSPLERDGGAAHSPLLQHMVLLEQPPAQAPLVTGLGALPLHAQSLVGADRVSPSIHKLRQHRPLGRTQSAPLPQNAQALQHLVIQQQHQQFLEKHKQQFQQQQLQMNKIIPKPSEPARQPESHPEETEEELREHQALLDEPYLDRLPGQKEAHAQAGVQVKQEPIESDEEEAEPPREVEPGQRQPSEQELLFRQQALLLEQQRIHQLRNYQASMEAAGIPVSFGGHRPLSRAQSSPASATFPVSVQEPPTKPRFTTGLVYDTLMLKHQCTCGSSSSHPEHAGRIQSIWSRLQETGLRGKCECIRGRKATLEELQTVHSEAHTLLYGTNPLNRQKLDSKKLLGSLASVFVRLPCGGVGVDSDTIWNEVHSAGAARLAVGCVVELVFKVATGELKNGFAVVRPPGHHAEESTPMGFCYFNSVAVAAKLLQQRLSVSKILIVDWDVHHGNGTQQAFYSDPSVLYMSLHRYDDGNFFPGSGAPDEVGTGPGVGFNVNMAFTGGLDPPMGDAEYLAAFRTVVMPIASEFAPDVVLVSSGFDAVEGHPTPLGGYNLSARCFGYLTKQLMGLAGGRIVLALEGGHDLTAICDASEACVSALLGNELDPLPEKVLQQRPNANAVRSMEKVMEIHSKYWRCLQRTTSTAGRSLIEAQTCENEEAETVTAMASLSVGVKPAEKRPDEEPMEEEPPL
Histone deacetylase 1, sequence (Q13547 whole entry): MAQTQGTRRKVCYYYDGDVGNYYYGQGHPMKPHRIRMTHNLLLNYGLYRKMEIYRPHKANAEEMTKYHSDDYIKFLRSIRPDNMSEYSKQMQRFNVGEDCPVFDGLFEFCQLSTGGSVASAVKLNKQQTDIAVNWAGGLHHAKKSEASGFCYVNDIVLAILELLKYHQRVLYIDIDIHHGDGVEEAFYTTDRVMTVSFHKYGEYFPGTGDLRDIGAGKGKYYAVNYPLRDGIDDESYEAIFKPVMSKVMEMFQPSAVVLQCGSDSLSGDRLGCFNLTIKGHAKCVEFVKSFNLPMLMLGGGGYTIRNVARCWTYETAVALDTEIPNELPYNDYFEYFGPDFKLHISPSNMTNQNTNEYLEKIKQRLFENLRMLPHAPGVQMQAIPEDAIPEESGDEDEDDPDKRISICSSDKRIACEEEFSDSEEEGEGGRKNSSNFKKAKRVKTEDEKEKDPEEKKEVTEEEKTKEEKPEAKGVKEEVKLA
Muscarinic acetylcholine receptor M3, sequence (P20309 whole entry, looked up): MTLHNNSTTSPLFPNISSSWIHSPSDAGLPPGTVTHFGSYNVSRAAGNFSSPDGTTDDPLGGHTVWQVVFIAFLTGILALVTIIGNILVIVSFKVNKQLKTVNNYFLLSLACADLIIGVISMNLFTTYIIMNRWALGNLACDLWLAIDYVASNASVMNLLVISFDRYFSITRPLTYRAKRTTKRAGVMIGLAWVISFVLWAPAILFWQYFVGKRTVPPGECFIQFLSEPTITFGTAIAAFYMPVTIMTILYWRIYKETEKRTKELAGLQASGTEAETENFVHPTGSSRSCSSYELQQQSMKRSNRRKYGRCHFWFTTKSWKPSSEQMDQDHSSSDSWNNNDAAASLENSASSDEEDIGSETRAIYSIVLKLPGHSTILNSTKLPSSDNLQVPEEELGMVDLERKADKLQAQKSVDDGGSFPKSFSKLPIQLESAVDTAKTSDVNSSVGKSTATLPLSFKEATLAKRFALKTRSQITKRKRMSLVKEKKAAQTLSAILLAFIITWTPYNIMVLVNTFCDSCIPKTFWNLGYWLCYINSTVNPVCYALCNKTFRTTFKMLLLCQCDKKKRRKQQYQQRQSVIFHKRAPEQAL
Histone deacetylase 9, sequence (Q9UKV0 whole entry, canonical isoform): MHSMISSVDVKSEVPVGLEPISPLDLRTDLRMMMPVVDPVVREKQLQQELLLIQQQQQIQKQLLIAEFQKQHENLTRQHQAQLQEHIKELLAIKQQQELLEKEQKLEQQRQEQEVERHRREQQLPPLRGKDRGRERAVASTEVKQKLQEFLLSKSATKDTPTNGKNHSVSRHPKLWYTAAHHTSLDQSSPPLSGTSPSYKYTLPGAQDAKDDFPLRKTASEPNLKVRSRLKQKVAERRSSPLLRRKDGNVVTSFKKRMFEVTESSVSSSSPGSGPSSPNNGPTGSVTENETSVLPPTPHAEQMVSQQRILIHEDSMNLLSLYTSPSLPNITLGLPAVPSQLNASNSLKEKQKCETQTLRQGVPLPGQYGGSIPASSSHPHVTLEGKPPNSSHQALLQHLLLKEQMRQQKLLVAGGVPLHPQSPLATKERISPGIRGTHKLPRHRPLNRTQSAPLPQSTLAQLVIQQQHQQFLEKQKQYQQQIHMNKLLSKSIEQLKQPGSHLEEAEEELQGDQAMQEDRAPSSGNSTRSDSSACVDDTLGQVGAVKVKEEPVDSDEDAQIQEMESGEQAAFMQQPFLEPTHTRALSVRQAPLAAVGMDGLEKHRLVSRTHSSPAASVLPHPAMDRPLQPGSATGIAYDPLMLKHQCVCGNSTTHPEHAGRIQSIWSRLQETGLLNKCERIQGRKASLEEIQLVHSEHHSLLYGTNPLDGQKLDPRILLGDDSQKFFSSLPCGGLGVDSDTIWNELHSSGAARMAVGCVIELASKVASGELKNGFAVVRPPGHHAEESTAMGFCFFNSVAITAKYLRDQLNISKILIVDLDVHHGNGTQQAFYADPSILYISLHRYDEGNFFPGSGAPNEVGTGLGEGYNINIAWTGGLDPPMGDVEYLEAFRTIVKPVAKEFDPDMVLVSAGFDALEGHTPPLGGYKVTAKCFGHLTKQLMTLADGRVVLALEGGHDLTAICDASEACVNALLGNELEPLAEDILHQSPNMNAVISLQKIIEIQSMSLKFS
Cytochrome P450 3A4, sequence (P08684 whole entry): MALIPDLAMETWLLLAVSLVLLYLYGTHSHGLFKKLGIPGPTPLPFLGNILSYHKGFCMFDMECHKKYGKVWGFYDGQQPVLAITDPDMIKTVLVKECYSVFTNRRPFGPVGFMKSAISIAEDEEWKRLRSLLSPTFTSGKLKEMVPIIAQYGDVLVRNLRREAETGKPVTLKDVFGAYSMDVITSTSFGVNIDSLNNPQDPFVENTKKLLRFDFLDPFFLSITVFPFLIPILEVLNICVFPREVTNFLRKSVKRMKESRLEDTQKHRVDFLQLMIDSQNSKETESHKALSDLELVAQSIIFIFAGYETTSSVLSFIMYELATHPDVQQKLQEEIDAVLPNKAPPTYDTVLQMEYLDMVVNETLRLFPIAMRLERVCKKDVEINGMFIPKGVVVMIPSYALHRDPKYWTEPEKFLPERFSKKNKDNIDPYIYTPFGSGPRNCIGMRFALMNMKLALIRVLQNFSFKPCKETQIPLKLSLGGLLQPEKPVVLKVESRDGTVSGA

IC50 (Histone deacetylase 9): 0.03 µM
IC50 (Histone deacetylase 1): 17 µM
IC50 (Histone deacetylase 4): 0.04 µM
IC50 [1]: 0.01 µM
IC50 [2]: 9.9 µM
inhibition [3]: > 80%
IC50 (Cytochrome P450 3A4): > 50 µM
Stabilty [4]: Stable
Stabilty [5]: Stable
clearance [6]: 70 mL/min/kg
Tmax [7]: 30 min
T>IC50 [8]: 4 h
IC50 [22]: 10 µM
Structure (SMILES): C[C@H](CN1CCC[C@@H]1C)NC(=O)c1ccc(-c2noc(C(F)(F)F)n2)cc1
Activity [9]: Toxic
Activity [10]: Non-Toxic
Activity [11]: Non-Toxic
Activity [12]: Non-Toxic
Activity [13]: Non-Toxic
Activity [14]: Non-Toxic
Activity [15]: Non-Toxic
Activity [16]: Non-Toxic
Activity [17]: Non-Toxic
Activity [18]: Non-Toxic
Activity [19]: Non-Toxic
Activity [20]: Non-Toxic
Activity [21]: Toxic
